According to ChEMBL document CHEMBL2346629, “Discovery and characterization of novel allosteric FAK inhibitors” (Eur J Med Chem, 2013):

Assays:
[1] = biological target: Homeodomain-interacting protein kinase 4 (Homo sapiens) (UniProt Q8NE63); assay: Inhibition of HIPK4 (unknown origin) using [gamma-33P]ATP assessed as residual activity at 3 uM
Method in brief: (§1)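 Radiometric kinase profiling service covering 288 kinases (261 wild-type, 27 mutant). Inhibition was read as incorporation from [γ-³³P]ATP.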

[2] = biological target: Protein kinase C iota type (Homo sapiens) (UniProt P41743); assay: Inhibition of PKCiota (unknown origin) using [gamma-33P]ATP assessed as residual activity at 3 uM
[3] = biological target: Tyrosine-protein kinase Lyn (Homo sapiens) (UniProt P07948); assay: Inhibition of LYN (unknown origin) using [gamma-33P]ATP assessed as residual activity at 3 uM; method in brief: as §1
[4] = biological target: Glycogen synthase kinase-3 beta (Homo sapiens) (UniProt P49841); assay: Inhibition of GSK3B (unknown origin) using [gamma-33P]ATP assessed as residual activity at 3 uM; method in brief: as §1
[5] = biological target: Ribosomal protein S6 kinase alpha-2 (Homo sapiens) (UniProt Q15349); assay: Inhibition of RSK3 (unknown origin) using [gamma-33P]ATP assessed as residual activity at 3 uM
[6] = biological target: cGMP-dependent protein kinase 2 (Homo sapiens) (UniProt Q13237); assay: Inhibition of PKG2 (unknown origin) using [gamma-33P]ATP assessed as residual activity at 3 uM
[7] = biological target: Serine/threonine-protein kinase D1 (Homo sapiens) (UniProt Q15139); assay: Inhibition of PKCmu (unknown origin) using [gamma-33P]ATP assessed as residual activity at 3 uM
[8] = biological target: Cyclin-dependent kinase 7/ cyclin H (Homo sapiens) (UniProt P51946+P50613); assay: Inhibition of CDK7/cyclin H/MNAT1 (unknown origin) using [gamma-33P]ATP assessed as residual activity at 3 uM; type: protein-complex assay
Method in brief: (§2)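 Radiometric profiling across 288 kinases (261 wild-type, 27 mutant), run as an outsourced service. Inhibition read out as [gamma-33P]ATP incorporation into substrate.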

[9] = biological target: Serine/threonine-protein kinase TAO2 (Homo sapiens) (UniProt Q9UL54); assay: Inhibition of TAOK2 (unknown origin) using [gamma-33P]ATP assessed as residual activity at 3 uM
[10] = biological target: Death-associated protein kinase 1 (Homo sapiens) (UniProt P53355); assay: Inhibition of DAPK1 (unknown origin) using [gamma-33P]ATP assessed as residual activity at 3 uM
Method in brief: (§3)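 Reaction Biology HotSpot radiometric profiling panel of 288 kinases (261 wild-type, 27 mutant). Kinase activity was read out by incorporation of [γ-33P]ATP.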

[11] = biological target: TGF-beta receptor type-1 (Homo sapiens) (UniProt P36897); assay: Inhibition of ALK5 (unknown origin) using [gamma-33P]ATP assessed as residual activity at 3 uM; method in brief: as §2
[12] = biological target: Serine/threonine-protein kinase Sgk2 (Homo sapiens) (UniProt Q9HBY8); assay: Inhibition of SGK2 (unknown origin) using [gamma-33P]ATP assessed as residual activity at 3 uM
[13] = biological target: Aurora kinase A (Homo sapiens) (UniProt O14965); assay: Inhibition of Aurora A (unknown origin) using [gamma-33P]ATP assessed as residual activity at 3 uM; method in brief: as §2
[14] = biological target: Ribosomal protein S6 kinase alpha-3 (Homo sapiens) (UniProt P51812); assay: Inhibition of RSK2 (unknown origin) using [gamma-33P]ATP assessed as residual activity at 3 uM
[15] = biological target: Dual specificity protein kinase CLK4 (Homo sapiens) (UniProt Q9HAZ1); assay: Inhibition of CLK4 (unknown origin) using [gamma-33P]ATP assessed as residual activity at 3 uM; method in brief: as §3
[16] = system: Epidermal growth factor receptor (Homo sapiens), P00533 [L861Q]; assay: Inhibition of EGFR L861Q mutant(unknown origin) using [gamma-33P]ATP assessed as residual activity at 3 uM; type: protein assay; method in brief: as §3
[17] = biological target: Tyrosine-protein kinase receptor UFO (Homo sapiens) (UniProt P30530); assay: Inhibition of AXL (unknown origin) using [gamma-33P]ATP assessed as residual activity at 3 uM; method in brief: as §2
[18] = system: Fibroblast growth factor receptor 1 (Homo sapiens), P11362 [V561M]; assay: Inhibition of FGFR1 V561M mutant (unknown origin) using [gamma-33P]ATP assessed as residual activity at 3 uM; method in brief: as §3
[19] = biological target: Megakaryocyte-associated tyrosine-protein kinase (Homo sapiens) (UniProt P42679); assay: Inhibition of CTK (unknown origin) using [gamma-33P]ATP assessed as residual activity at 3 uM; method in brief: as §3
[20] = biological target: Casein kinase I isoform epsilon (Homo sapiens) (UniProt P49674); assay: Inhibition of CK1epsilon (unknown origin) using [gamma-33P]ATP assessed as residual activity at 3 uM; method in brief: as §3
[21] = biological target: Serine/threonine-protein kinase Sgk3 (Homo sapiens) (UniProt Q96BR1); assay: Inhibition of SGK3 (unknown origin) using [gamma-33P]ATP assessed as residual activity at 3 uM
[22] = biological target: Calcium/calmodulin-dependent protein kinase type 1D (Homo sapiens) (UniProt Q8IU85); assay: Inhibition of CAMK1d (unknown origin) using [gamma-33P]ATP assessed as residual activity at 3 uM; method in brief: as §2
[23] = system: Tyrosine-protein kinase BTK (Homo sapiens), Q06187 [E41K]; assay: Inhibition of BTK E41K mutant (unknown origin) using [gamma-33P]ATP assessed as residual activity at 3 uM; method in brief: as §2
[24] = biological target: Serine/threonine-protein kinase Nek2 (Homo sapiens) (UniProt P51955); assay: Inhibition of NEK2 (unknown origin) using [gamma-33P]ATP assessed as residual activity at 3 uM
[25] = system: Proto-oncogene tyrosine-protein kinase Src (Homo sapiens), P12931 [T341M]; assay: Inhibition of c-Src T341M mutant (unknown origin) using [gamma-33P]ATP assessed as residual activity at 3 uM
[26] = biological target: Dual specificity protein kinase CLK2 (Homo sapiens) (UniProt P49760); assay: Inhibition of CLK2 (unknown origin) using [gamma-33P]ATP assessed as residual activity at 3 uM; method in brief: as §3
[27] = biological target: Mitogen-activated protein kinase kinase kinase kinase 4 (Homo sapiens, UniProt O95819); assay: Inhibition of HGK (unknown origin) using [gamma-33P]ATP assessed as residual activity at 3 uM
[28] = biological target: Tyrosine-protein kinase Mer (Homo sapiens) (UniProt Q12866); assay: Inhibition of c-MER (unknown origin) using [gamma-33P]ATP assessed as residual activity at 3 uM
[29] = system: MAP kinase-interacting serine/threonine-protein kinase 1 (Homo sapiens), Q9BUB5 [T385D]; assay: Inhibition of MNK1 T385D mutant (unknown origin) using [gamma-33P]ATP assessed as residual activity at 3 uM
Method in brief: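 Contract radiometric panel screen of 288 kinases (261 wild-type, 27 mutant). Inhibition was read by [gamma-33P]ATP radioactivity incorporation.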

[30] = biological target: Ribosomal protein S6 kinase alpha-5 (Homo sapiens) (UniProt O75582); assay: Inhibition of MSK1 (unknown origin) using [gamma-33P]ATP assessed as residual activity at 3 uM
[31] = biological target: Tyrosine-protein kinase Fgr (Homo sapiens, UniProt P09769); assay: Inhibition of FGR (unknown origin) using [gamma-33P]ATP assessed as residual activity at 3 uM

TGF-beta receptor type-1 (Homo sapiens), sequence (P36897 whole entry): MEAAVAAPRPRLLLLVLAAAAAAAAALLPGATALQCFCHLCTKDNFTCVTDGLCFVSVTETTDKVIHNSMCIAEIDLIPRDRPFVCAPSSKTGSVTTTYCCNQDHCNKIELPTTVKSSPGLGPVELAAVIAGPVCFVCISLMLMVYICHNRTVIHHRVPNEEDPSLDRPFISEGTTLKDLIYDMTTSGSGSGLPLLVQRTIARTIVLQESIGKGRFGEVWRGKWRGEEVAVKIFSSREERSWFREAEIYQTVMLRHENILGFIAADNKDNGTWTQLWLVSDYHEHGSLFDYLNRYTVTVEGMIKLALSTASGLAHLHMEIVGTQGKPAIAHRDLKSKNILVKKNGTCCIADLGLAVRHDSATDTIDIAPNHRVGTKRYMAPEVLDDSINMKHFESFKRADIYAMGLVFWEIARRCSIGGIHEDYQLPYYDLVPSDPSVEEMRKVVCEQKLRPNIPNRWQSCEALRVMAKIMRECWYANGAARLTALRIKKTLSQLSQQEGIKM
Death-associated protein kinase 1 (Homo sapiens), sequence (P53355 whole entry, looked up): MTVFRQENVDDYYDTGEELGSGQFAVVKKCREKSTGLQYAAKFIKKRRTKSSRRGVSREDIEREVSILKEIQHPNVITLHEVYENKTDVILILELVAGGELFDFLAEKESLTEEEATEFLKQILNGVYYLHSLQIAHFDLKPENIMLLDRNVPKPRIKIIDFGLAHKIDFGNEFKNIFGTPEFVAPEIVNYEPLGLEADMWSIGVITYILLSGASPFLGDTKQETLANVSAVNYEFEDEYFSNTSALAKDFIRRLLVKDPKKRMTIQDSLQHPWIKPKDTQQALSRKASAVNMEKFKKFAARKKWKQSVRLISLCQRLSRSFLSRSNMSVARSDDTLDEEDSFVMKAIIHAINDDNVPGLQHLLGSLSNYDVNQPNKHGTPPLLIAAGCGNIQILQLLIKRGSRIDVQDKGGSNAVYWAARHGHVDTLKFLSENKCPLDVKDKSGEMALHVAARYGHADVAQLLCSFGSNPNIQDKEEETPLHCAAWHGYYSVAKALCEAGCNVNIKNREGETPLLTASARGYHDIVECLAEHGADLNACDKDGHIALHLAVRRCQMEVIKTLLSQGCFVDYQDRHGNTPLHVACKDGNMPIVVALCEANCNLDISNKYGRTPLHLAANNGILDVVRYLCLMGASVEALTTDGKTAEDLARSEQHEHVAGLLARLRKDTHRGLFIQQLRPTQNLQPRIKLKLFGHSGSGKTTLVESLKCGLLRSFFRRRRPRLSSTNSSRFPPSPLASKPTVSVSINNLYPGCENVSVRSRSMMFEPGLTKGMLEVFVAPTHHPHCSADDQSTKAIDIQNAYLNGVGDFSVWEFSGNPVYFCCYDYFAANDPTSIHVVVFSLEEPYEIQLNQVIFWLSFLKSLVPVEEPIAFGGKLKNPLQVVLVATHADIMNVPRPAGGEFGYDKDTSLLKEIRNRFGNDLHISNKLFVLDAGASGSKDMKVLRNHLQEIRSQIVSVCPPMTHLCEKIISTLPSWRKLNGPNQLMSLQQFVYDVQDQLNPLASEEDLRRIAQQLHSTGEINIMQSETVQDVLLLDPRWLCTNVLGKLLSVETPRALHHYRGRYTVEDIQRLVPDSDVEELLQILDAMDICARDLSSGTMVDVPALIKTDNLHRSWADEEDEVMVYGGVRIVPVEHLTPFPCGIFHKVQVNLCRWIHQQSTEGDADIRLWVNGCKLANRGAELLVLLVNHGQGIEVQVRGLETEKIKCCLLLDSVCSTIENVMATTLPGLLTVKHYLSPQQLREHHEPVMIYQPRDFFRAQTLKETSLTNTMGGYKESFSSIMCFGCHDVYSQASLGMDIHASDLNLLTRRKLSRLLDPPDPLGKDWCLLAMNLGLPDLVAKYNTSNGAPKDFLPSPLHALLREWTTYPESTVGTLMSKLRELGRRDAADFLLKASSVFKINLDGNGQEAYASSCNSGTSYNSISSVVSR
Fibroblast growth factor receptor 1 (Homo sapiens), P11362 [V561M], sequence (P11362 whole entry V561M): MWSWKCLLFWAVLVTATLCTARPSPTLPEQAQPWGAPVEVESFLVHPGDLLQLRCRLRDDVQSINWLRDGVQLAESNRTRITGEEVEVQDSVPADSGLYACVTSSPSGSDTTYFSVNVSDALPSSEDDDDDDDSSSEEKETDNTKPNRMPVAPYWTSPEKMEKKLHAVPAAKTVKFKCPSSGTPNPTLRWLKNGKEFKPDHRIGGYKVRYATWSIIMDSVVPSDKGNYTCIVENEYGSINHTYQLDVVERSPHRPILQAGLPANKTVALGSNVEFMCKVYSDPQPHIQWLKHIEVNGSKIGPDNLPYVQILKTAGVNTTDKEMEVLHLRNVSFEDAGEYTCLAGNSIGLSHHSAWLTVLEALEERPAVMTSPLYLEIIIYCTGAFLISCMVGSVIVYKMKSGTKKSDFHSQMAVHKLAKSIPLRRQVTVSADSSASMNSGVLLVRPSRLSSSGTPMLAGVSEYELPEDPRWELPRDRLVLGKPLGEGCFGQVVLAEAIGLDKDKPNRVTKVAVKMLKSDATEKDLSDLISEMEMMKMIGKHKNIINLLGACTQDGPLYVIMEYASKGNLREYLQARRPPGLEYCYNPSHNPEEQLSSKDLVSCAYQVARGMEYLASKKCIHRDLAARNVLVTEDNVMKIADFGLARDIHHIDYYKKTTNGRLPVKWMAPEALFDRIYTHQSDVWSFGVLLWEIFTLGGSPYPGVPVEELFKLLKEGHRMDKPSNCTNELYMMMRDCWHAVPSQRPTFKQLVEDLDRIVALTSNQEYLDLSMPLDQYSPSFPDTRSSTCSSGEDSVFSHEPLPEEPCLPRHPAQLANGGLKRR
Tyrosine-protein kinase BTK (Homo sapiens), Q06187 [E41K], sequence (Q06187 whole entry E41K): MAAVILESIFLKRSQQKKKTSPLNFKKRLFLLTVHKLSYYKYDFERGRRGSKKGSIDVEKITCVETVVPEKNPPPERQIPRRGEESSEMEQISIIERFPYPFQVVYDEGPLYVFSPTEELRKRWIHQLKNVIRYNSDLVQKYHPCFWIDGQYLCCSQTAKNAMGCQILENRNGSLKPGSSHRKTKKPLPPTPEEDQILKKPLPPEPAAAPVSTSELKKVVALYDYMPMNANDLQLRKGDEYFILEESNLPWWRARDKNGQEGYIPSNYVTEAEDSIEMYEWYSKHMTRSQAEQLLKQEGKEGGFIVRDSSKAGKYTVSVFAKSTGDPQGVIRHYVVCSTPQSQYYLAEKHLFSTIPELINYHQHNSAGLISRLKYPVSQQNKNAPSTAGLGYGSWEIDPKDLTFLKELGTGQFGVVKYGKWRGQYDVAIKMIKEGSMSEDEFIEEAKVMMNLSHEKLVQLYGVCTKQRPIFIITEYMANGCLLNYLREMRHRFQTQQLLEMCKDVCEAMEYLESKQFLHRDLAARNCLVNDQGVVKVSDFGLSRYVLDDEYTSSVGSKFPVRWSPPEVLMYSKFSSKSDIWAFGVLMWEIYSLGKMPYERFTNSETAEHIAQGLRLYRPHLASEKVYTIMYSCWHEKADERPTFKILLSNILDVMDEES
Serine/threonine-protein kinase TAO2 (Homo sapiens), sequence (Q9UL54 whole entry): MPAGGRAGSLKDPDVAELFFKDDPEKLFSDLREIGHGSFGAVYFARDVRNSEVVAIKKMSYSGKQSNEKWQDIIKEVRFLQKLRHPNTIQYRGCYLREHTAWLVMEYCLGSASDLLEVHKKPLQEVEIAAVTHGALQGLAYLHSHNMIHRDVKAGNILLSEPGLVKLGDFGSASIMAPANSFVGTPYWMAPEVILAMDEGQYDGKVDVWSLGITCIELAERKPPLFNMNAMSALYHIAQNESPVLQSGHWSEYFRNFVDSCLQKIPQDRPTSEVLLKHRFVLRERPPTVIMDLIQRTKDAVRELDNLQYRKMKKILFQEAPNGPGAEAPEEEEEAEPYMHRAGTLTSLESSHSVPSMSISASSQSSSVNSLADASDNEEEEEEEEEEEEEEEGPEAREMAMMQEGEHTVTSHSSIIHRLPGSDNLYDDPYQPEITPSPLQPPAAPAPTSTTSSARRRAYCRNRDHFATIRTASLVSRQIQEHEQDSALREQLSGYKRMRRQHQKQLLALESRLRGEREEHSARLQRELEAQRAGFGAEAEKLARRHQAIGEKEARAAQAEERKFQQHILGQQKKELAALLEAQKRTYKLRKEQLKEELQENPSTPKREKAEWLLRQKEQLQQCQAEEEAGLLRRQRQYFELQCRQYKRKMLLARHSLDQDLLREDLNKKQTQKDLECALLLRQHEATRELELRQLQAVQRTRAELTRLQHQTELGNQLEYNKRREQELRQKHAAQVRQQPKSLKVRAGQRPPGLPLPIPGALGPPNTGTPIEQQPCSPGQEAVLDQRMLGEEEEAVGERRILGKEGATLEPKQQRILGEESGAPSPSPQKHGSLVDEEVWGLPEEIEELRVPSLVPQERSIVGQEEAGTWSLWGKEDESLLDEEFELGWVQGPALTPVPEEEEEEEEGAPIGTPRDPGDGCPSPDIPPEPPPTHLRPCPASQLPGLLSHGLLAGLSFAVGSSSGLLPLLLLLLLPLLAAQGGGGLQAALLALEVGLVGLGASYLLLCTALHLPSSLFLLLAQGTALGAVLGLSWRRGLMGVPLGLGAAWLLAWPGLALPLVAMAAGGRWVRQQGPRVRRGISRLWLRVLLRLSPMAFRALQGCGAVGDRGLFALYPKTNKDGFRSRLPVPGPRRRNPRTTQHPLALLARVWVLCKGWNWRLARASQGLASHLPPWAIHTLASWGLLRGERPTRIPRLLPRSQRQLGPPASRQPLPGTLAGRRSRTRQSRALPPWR
Serine/threonine-protein kinase Nek2 (Homo sapiens), sequence (P51955 whole entry): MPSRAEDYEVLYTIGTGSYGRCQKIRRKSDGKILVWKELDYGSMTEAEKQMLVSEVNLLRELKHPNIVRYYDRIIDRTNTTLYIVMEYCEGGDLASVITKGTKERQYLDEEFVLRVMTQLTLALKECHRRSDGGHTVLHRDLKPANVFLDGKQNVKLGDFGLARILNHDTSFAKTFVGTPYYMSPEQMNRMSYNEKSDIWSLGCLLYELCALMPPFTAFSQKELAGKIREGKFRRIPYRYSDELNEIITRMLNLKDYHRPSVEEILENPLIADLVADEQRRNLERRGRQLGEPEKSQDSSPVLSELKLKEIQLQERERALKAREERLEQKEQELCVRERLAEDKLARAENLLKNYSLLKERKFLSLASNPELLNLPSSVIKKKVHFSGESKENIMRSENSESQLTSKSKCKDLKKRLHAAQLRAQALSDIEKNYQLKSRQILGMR

Activity [1]: 91%
Activity [2]: 95%
Activity [3]: 78%
Activity [4]: 103%
Activity [5]: 97%
Activity [6]: 93%
Activity [7]: 93%
Activity [8]: 97%
Activity [9]: 100%
Activity [11]: 89%
Activity [12]: 91%
Activity [13]: 90%
Activity [14]: 84%
Activity [15]: 51%
Activity [16]: 106%
Activity [17]: 89%
Activity [18]: 98%
Activity [19]: 96%
Activity [20]: 96%
Activity [21]: 93%
Activity [22]: 85%
Activity [23]: 100%
Activity [24]: 96%
Activity [25]: 77%
Activity [26]: 68%
Activity [27]: 25%
Activity [28]: 86%
Activity [29]: 86%
Activity [30]: 94%
Activity [31]: 47%
SMILES: CCc1ccc(-c2ccc3c(c2)-c2[nH]ncc2S(=O)(=O)N3C)cc1
Activity [10]: 94%
